Calls of active or inactive are those of the source. The rule behind the calls is not given here.
What was measured:
[1] = Inhibition of RSK expressed in SF9 cells; parameters: species or system Homo sapiens
MCF7 [2] = assay: Antiproliferative activity against human MCF7 cells after 48 hrs; type: functional, cell-based
Outline: (§1)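 MCF-7 or MCF-10A cells were seeded at 5000 per well in ATCC-recommended medium. After 24 h the medium was replaced with medium containing compound or vehicle. Viability was read 48 h later by luminescent cell-viability reagent. Results are fold proliferation as % of vehicle-treated cells, mean of n = 2 in quadruplicate ± SD. EC50 was obtained by best-fit curve analysis.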

MCF7 [3] = assay: Antiproliferative activity against human MCF7 cells at 100 uM after 48 hrs; type: functional; outline: as §1
MCF7 [4] = assay: Inhibition of RSK mediated mitogen-induced p140 phosphorylation in MCF7 cells pretreated at 75 uM; type: cell-based; details: Homo sapiens
Outline: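 MCF-7 cells were seeded at 3×10^5 per well and serum-starved 24 h. They were pre-incubated with inhibitor or vehicle (2 h per legend; methods state 4 h), then given 500 nM PMA or vehicle for 20 min. Cells were lysed in boiling SDS buffer without DTT, and lysates were normalized for total protein before immunoblotting for phospho-p140.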

MCF7 [5] = assay: Antiproliferative activity against human MCF7 cells at 75 uM after 48 hrs; type: functional, cell-based; outline: as §1
Homo sapiens = species on record: Homo sapiens; assay: Inhibition of RSK activity at 75 uM
[6] = Growth inhibition of human MCF10A cells at 75 uM 48 hrs; type: cell-based, MCF-10A; outline: as §1
MCF7 [7] = assay: Antiproliferative activity against human MCF7 cells at >100 uM after 48 hrs; type: functional, cell-based; outline: as §1
[8] = Antiproliferative activity against human MCF10A cells up to 200 uM after 48 hrs; type: cell-based; details: mcf-10a; outline: as §1
[9] = Antiproliferative activity against human MCF10A cells at 15 uM; type: cell-based; details: mcf-10a; outline: as §1
[10] = Inhibition of RSK expressed in SF9 cells at 10 uM; details: Homo sapiens
MCF7 [11] = assay: Antiproliferative activity against human MCF7 cells at 15 uM; type: functional; outline: as §1

Which IC50 [1] does the source give for CCO[C@@H]1[C@@H](OCC)[C@@H](O)[C@H](Oc2c(-c3ccc(O)cc3)oc3cc(O)cc(O)c3c2=O)O[C@H]1C here?
Its IC50 is 0.129 µM.

Which results are given for C[C@@H]1O[C@@H](Oc2c(-c3ccc(O)cc3)oc3cc(O)cc(O)c3c2=O)[C@H](O)[C@H](O)[C@H]1O [AFZELIN]?
IC50 [1]: 4.37 µM; Activity (MCF7 [2]): inactive

With CC(=O)O[C@@H]1[C@@H](OC(C)=O)[C@@H](O)[C@H](Oc2c(-c3ccc(O)cc3)oc3cc(O)ccc3c2=O)O[C@H]1C as the molecule, how does the IC50 [1] read?
The IC50 was 24.6 µM.

What about the Activity (MCF7 [3]) of the same molecule?
Its Activity is 50%.

What does the source list for CC(=O)O[C@@H]1[C@@H](OC(C)=O)[C@@H](O)[C@H](Oc2c(-c3ccc(O)cc3)oc3cccc(O)c3c2=O)O[C@H]1C?
Activity (MCF7 [4]): Active; Activity (MCF7 [5]): Active; IC50 [1]: 1.56 µM; Activity (Homo sapiens): Active; inhibition at 48 h, 75 µM [6]: 25%

Which inhibition (MCF7 [4]) does the source give for CC(=O)O[C@@H]1[C@@H](OC(C)=O)[C@@H](O)[C@H](Oc2c(-c3ccccc3)oc3cccc(O)c3c2=O)O[C@H]1C here?
The inhibition was 50%.

And the Activity (MCF7 [5])?
The Activity was “Active”.

What about the IC50 [1] of the same molecule?
Its IC50 is 13.2 µM.

What about the Activity (Homo sapiens) of the same molecule?
The Activity was “Active”.

What about the inhibition at 48 h, 75 µM [6] of the same molecule?
Its inhibition at 48 h, 75 µM is 25%.

Which Activity ([1]; Homo sapiens) does the source give for COc1ccc(-c2oc3cc(OC)cc(OC)c3c(=O)c2O[C@@H]2O[C@@H](C)[C@H](OC(C)=O)[C@@H](OC(C)=O)[C@H]2O)cc1 here?
Its Activity is “inactive”.

With CC(=O)O[C@@H]1[C@@H](OC(C)=O)[C@@H](O)[C@H](Oc2c(-c3ccc(O)cc3)oc3cc(O)cc(O)c3c2=O)O[C@H]1C as the molecule, how does the Activity (MCF7 [7]) read?
Its Activity is “Active”.

What about the Activity [8] of the same molecule?
The Activity was “Not Active”.

Which Activity [9] does the source give for CC(=O)Oc1ccc(-c2oc3cc(OC(C)=O)cc(OC(C)=O)c3c(=O)c2O[C@@H]2O[C@@H](C)[C@H](OC(C)=O)[C@@H](OC(C)=O)[C@H]2OC(C)=O)cc1 here?
The Activity was “Not Active”.

What about the inhibition [10] of the same molecule?
Its inhibition is 50%.

And the Activity (MCF7 [11])?
Its Activity is 50%.

Source: ChEMBL document CHEMBL1139997, “Structural basis for the activity of the RSK-specific inhibitor, SL0101” (Bioorg Med Chem, 2007)
